Active and inactive are the calls of the source. The calls are words filed in the database; no cut-off is given here.
Columns and labels:
[1] = system: OVCAR-3; assay: Antiproliferative activity against human OVCAR-3 cell line; format: functional
[2] = system: MDA-MB-435; assay: Antiproliferative activity against human MDA-MB-435 cell line; format: functional
[3] = system: HCT-116; assay: Antiproliferative activity against human HCT116 cell line; format: functional
[4] = system: HOP-62; assay: Antiproliferative activity against human HOP62 cell line; format: functional
[5] = system: SF-539; assay: Antiproliferative activity against human SF539 cell line; format: functional
[6] = system: DU-145; assay: Antiproliferative activity against human DU145 cell line; format: functional
[7] = system: UACC-62; assay: Antiproliferative activity against human UACC62 cell line; format: functional
[8] = system: SN12C; assay: Antiproliferative activity against human SN12C cell line; format: functional
[9] = target: T1, DNA topoisomerase 1 (Homo sapiens) (UniProt P11387); assay: Inhibition of human recombinant Top1-mediated DNA cleavage upto 10 uM
T1 sequence (whole entry): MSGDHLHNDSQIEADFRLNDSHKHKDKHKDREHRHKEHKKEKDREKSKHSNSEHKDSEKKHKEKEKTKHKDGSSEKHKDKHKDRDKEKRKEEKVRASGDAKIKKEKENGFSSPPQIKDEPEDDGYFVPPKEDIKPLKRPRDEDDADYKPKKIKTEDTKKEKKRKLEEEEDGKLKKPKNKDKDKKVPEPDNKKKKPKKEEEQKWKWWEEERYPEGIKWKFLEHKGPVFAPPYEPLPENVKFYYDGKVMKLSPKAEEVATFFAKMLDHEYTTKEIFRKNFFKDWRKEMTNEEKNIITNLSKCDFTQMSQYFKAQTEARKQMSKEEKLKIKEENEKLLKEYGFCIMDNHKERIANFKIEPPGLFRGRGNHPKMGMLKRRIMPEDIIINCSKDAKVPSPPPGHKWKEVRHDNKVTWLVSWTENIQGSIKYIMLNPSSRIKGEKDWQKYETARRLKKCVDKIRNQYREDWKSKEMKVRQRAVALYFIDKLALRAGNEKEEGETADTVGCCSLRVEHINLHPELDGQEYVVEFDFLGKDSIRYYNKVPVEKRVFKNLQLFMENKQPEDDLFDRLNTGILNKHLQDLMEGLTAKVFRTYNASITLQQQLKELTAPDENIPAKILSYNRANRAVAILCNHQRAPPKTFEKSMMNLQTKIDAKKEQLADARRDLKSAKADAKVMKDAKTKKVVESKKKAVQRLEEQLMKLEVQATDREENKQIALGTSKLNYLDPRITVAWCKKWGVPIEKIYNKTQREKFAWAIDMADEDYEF
How it was run: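 Baculovirus-purified human recombinant Top1. Substrate: 161 bp PvuII/HindIII fragment of pBluescript SK(-), 3′-end labeled with [α-32P]-dGTP by Klenow fill-in, about 50 000 dpm per reaction. Compounds up to 10 µM, 22 °C for 30 min; stopped with 0.5% SDS (final). Denaturing 16% polyacrylamide/7 M urea gels, phosphorimaging. Cleavage scored semiquantitatively (+ to ++++) against a reference indenoisoquinoline and 1 µM camptothecin.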

[10] = system: Panel (12 tumour cell lines); assay: Net cell kill in ip dosed mouse implanted with 12 human tumor cell lines; format: functional, organism-based

Compound | GI50 [1] [µM] | GI50 [2] [µM] | GI50 [3] [µM] | GI50 [4] [µM] | GI50 [5] [µM] | GI50 [6] [µM] | GI50 [7] [µM] | GI50 [8] [µM] | Activity [9] | Activity [10]
COc1cc2c3c(n(CCNCCCNCCn4c5c(c6cc(OC)c(OC)cc6c4=O)C(=O)c4ccccc4-5)c(=O)c2cc1OC)-c1ccccc1C3=O | 0.269 | 0.813 | 0.045 | 0.068 | 0.17 | 0.209 | 1.23 | 0.028 |  | 
CN(CCCn1c2c(c3ccccc3c1=O)C(=O)c1ccccc1-2)CCCn1c2c(c3ccccc3c1=O)C(=O)c1ccccc1-2 | 1.2 | 1.55 |  |  | 1.12 |  | 2 | 0.589 |  | 
O=C1c2ccccc2-c2c1c1ccccc1c(=O)n2CCNCCNCCNCCNCCn1c2c(c3ccccc3c1=O)C(=O)c1ccccc1-2 | 0.032 | 0.126 | 0.2 | 0.977 | 0.012 | 0.085 |  |  |  | 
O=C1c2ccccc2-c2c1c1ccccc1c(=O)n2CCNCCn1c2c(c3ccccc3c1=O)C(=O)c1ccccc1-2 | > 25.1 | > 25.1 | > 25.1 | > 25.1 | > 25.1 | > 25.1 | > 25.1 | > 25.1 |  | 
O=C1c2ccccc2-c2c1c1ccccc1c(=O)n2CCCCNCCCn1c2c(c3ccccc3c1=O)C(=O)c1ccccc1-2 | 0.372 | 0.562 | 0.056 | 0.028 |  | 0.288 | 0.513 | 0.132 |  | 
O=C1c2ccccc2-c2c1c1ccccc1c(=O)n2CCNCCCNCCn1c2c(c3ccccc3c1=O)C(=O)c1ccccc1-2 | 0.093 | 0.024 | < 0.005 | 0.339 | 0.155 | 0.079 | 0.182 | < 0.005 | Active | inactive
O=C1c2ccccc2-c2c1c1ccccc1c(=O)n2CCCNCCn1c2c(c3ccccc3c1=O)C(=O)c1ccccc1-2 | 8.91 | 2.24 | 1.05 | 0.977 | 14.5 | 1.91 | 5.01 | 11 |  | 
CC[C@@]1(O)C(=O)OCc2c1cc1n(c2=O)Cc2cc3ccccc3nc2-1 [CAMPTOTHECIN] |  | 0.04 | 0.03 | 0.01 | 0.01 | 0.01 | 0.01 | 0.02 |  | 
O=C1c2ccccc2-c2c1c1ccccc1c(=O)n2CCCNCCCn1c2c(c3ccccc3c1=O)C(=O)c1ccccc1-2 | 2.95 | 8.91 | 0.55 | 0.794 | 3.63 | 1 | 6.61 | 1.55 |  | 
O=C1c2ccccc2-c2c1c1ccccc1c(=O)n2CCCN1CCN(CCCn2c3c(c4ccccc4c2=O)C(=O)c2ccccc2-3)CC1 | > 100 | > 100 | 35.5 | 12.9 | > 100 | 24 | > 100 | 15.5 |  | 
CC(=O)O[C@H]1C(=O)[C@@]2(C)[C@H]([C@H](OC(=O)c3ccccc3)[C@]3(O)C[C@H](OC(=O)[C@H](O)[C@@H](NC(=O)c4ccccc4)c4ccccc4)C(C)=C1C3(C)C)[C@]1(OC(C)=O)CO[C@@H]1C[C@@H]2O |  |  |  |  |  |  |  |  |  | Active
O=C1c2ccccc2-c2c1c1ccccc1c(=O)n2CCNCCNCCn1c2c(c3ccccc3c1=O)C(=O)c1ccccc1-2 | 1.66 | 1.66 | 0.029 | 0.032 |  | 0.182 | 0.331 | 0.178 |  | 
CC(C)(C)OC(=O)N(CCCn1c2c(c3ccccc3c1=O)C(=O)c1ccccc1-2)CCN(CCCn1c2c(c3ccccc3c1=O)C(=O)c1ccccc1-2)C(=O)OC(C)(C)C | 13.2 | > 50.1 | 14.1 | 20 | > 50.1 | > 50.1 | 45.7 | 39.8 |  | 
COc1cc2c3c(n(CCCNCCCNCCCn4c5c(c6cc(OC)c(OC)cc6c4=O)C(=O)c4ccccc4-5)c(=O)c2cc1OC)-c1ccccc1C3=O | 9.55 | 3.98 | 0.331 | 1.51 | 4.17 | 19.5 | 4.27 | 0.24 |  | 
O=C1c2ccccc2-c2c1c1ccccc1c(=O)n2CCCNCCCNCCCn1c2c(c3ccccc3c1=O)C(=O)c1ccccc1-2 | 0.074 | 0.107 | < 0.01 | < 0.01 | 0.011 |  | 0.042 | < 0.01 | Active | inactive
COc1cc2c3c(n(CCCNCCCNCCCN)c(=O)c2cc1OC)-c1cc2c(cc1C3=O)OCO2 | 0.88 | 68 | 43 |  | > 100 | > 100 | 44 | 33 |  | 
O=C1c2ccccc2-c2c1c1ccccc1c(=O)n2CCCNCCNCCCn1c2c(c3ccccc3c1=O)C(=O)c1ccccc1-2 | 1.02 | 0.933 | < 0.01 | < 0.01 |  | < 0.01 | 0.052 | < 0.01 | Active | 
CC(C)(C)OC(=O)N(CCCN(CCn1c2c(c3ccccc3c1=O)C(=O)c1ccccc1-2)C(=O)OC(C)(C)C)CCn1c2c(c3ccccc3c1=O)C(=O)c1ccccc1-2 | 21.4 | > 50.1 | 22.9 | 22.4 | > 50.1 | > 50.1 | > 50.1 | > 50.1 |  | 
O=C1c2ccccc2-c2c1c1ccccc1c(=O)n2CCNCCNCCNCCn1c2c(c3ccccc3c1=O)C(=O)c1ccccc1-2 | 1.15 | 1 | 0.112 | 0.048 | 0.275 | 0.331 | 0.269 | 0.017 | Active | inactive
O=C1c2ccccc2-c2c1c1ccccc1c(=O)n2CCCNCCCCNCCCn1c2c(c3ccccc3c1=O)C(=O)c1ccccc1-2 | 0.135 | 0.676 | < 0.005 | 0.525 | 0.251 | 0.234 | 0.562 | < 0.005 | Active | inactive
CC(C)(C)OC(=O)N(CCCCN(CCCn1c2c(c3ccccc3c1=O)C(=O)c1ccccc1-2)C(=O)OC(C)(C)C)CCCn1c2c(c3ccccc3c1=O)C(=O)c1ccccc1-2 | 69.2 | 69.2 | 1.91 | 11 | 8.13 | 47.9 | 93.3 | 36.3 |  | 
NCCCn1c2c(c3ccccc3c1=O)C(=O)c1ccccc1-2 | 1.38 | 0.78 | 0.18 | 0.2 | 0.25 | 0.22 | 0.26 | 0.16 |  | 
